The results in this text go back to ChEMBL document CHEMBL1133515, “Hydrolytic stability versus ring size in lactams: implications for the development of lactam antibiotics and other serine protease inhibitors” (J Med Chem, 2000).

Assay type in all cases: ADME
Data set [1] is described as follows: Compound was evaluated for the second order hydrolysis rate constant. Summed up:
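Amides were reacted with NaOD in D2O under second-order conditions. Concentrations of amide and hydroxide were tracked over reaction time. k2 was taken from the gradient of a plot of the log of the lactam/hydroxide concentration ratio against time, using the second-order rate law with the starting amide and NaOD concentrations.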

A short description of data set [2]: Compound was evaluated for rate of hydrolysis expressed in hours at a pH of 12. Particulars: pH 12. The essentials:
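Deuterated phosphate buffer at pH 12 was made from 1 M K2DPO4 in D2O, with pH adjusted using 10 M KOD. Lactams were dissolved in it at 0.10 and 0.50 M. Hydrolysis was followed over time, and a rate constant per hour was derived.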

The nature of data set [3]: Compound was evaluated for rate of hydrolysis expressed in hours at a pH of 7.5. Particulars: pH 7.5. Summed up: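 Pseudo-first-order hydrolysis was run in 0.33 M phosphate buffer at pH 7.5 in D2O, made by mixing Na2DPO4 and KD2PO4 solutions. The pH was checked potentiometrically. The rate constant was expressed per hour.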

Consider `CNC(C)=O`, for which the k2 in data set [1] was 3.32e-06 M⁻¹ s⁻¹.
In data set [2], `O=C1CCCCN1` showed a k of 0.000648 h⁻¹. Also, the k2 in data set [1] turned out to be 0.000121 M⁻¹ s⁻¹.
Take `O=C1CCCCCCN1`: in data set [1], the k2 turned out to be 1.36e-07 M⁻¹ s⁻¹.
With `O=C1CCCCCCCN1`, the k2 in data set [1] was 2.72e-07 M⁻¹ s⁻¹.
In turn, `O=C1CCN1` yielded a k in data set [2] of 0.00103 h⁻¹. For the same molecule, the k2 in data set [1] was 0.000237 M⁻¹ s⁻¹.
`O=C1CCCN1` [2-PYRROLIDONE]: in data set [1], the k2 was 5.59 M⁻¹ s⁻¹.
Turning to `O=C1CCCCCN1` [CAPROLACTAM], the k2 in data set [1] was determined as 3.21e-06 M⁻¹ s⁻¹.
With `CC1(C)S[C@@H]2[C@H](NC(=O)Cc3ccccc3)C(=O)N2[C@H]1C(=O)[O-].[K+]` [PENICILLIN G POTASSIUM], the k in data set [3] was found to be 0.00337 h⁻¹; in data set [2], 2.3 h⁻¹.
